Results: paper PMC6923801 (Journal of medicinal chemistry, 2019)

Experiments:
GPR65 [1] = target: T1, GPR65 (Homo sapiens, UniProt Q8IYL9); conditions: cited from earlier work
human GPR68 = human GPR68 (Homo sapiens, UniProt Q15743); experiment: GloSensor cAMP assay, proton-mediated Gs-cAMP production at human GPR68; assay type: cell-based; conditions: for Δ: difference of Log(αβ/KB) from that of 1; for Δ / −Log (KB) / Log (αβ/KB) / fold increased allosteric activity (log(αβ/KB)) compared to 1: human GPR68; for Log (α): affinity cooperativity; for Log (α) / Log (β): human GPR68, HEK293T, Gs-cAMP; for Log (α) / −Log (KB) / Log (αβ/KB) / Log (β): mean ± SEM; for −Log (KB): allosteric binding affinity from functional assay; for Log (αβ/KB): allosteric index; for Log (β): efficacy cooperativity; for PAM activity at GPR68: inactive analogues
human GPR68, sequence (Q15743 whole entry): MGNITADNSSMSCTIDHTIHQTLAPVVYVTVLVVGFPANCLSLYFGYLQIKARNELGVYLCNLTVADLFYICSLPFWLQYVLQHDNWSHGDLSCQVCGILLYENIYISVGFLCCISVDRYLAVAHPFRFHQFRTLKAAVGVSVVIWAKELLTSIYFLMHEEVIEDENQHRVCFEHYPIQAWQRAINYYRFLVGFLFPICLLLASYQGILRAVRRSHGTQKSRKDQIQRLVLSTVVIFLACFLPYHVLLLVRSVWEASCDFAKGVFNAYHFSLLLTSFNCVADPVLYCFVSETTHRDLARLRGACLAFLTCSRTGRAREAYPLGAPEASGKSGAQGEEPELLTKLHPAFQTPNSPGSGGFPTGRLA
Procedure, shortened: (§1)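 HEK293T cells were transiently transfected with receptor and GloSensor cAMP plasmids, overnight (16–20 h). Cells were plated on poly-L-Lys in DMEM + 1% dFBS for 6–24 h, then loaded with 3.5 mM luciferin (HBSS, 20 mM TAPS, pH 8.40) for 1 h at 37 °C. Drug was applied in Ca/Mg-free HBSS pH buffers (MES 5.60–6.70, HEPES 6.80–8.20, TAPS 8.30–8.60) with 10 μM Ro 20-1724. Luminescence was read at 20–30 min.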

mouse GPR68 = mouse GPR68 (Mus musculus, UniProt Q8BFQ3); experiment: GloSensor cAMP assay at mouse GPR68; assay type: cell-based; conditions: for Δ: difference of Log(αβ/KB) at mouse GPR68 from the corresponding values at human GPR68
mouse GPR68, sequence (Q8BFQ3 whole entry): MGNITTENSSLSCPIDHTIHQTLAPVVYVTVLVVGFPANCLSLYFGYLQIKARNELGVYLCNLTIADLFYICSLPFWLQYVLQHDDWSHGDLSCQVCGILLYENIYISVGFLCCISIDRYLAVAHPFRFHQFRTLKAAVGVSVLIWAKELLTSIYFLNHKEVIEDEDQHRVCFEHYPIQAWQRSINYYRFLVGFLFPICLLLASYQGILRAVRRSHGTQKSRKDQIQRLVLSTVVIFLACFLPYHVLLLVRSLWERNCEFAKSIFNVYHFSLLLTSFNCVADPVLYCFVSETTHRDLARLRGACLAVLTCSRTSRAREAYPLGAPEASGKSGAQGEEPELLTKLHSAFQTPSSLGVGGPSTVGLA
Procedure, shortened: as §1

GPR4 [2] = target: T2, GPR4 (Homo sapiens, UniProt P46093); conditions: cited from earlier work
T2 sequence (P46093 whole entry): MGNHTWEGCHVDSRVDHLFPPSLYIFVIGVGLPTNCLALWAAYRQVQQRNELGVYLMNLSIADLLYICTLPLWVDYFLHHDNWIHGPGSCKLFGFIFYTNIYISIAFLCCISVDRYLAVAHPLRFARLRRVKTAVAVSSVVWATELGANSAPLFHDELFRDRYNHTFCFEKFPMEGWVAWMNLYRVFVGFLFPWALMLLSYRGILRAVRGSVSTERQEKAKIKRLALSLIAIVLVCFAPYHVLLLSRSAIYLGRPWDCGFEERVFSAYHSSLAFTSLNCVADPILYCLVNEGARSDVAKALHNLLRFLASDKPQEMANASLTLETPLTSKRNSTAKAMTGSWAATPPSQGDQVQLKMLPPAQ

[3] = tested on: human GPCRome (318 GPCRs); experiment: PRESTO-Tango GPCRome off-target agonist screen; assay type: cell-based; conditions: 1 μM
Procedure, shortened: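 HTLA cells were plated in DMEM + 2% dFBS overnight, then transfected overnight with receptor Tango constructs (15 ng/well) by in-plate PEI. Test compound was added without medium change and left overnight. Bright-Glo luminescence was read after 20 min at room temperature and expressed as fold of basal, using quadruplicate basal and sample wells. Controls were D2 with 100 nM quinpirole and untransfected cells.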

[4] = tested on: 48 common GPCRs, ion channels, and transporters; experiment: Radioligand binding panel of 48 common drug targets
Procedure, shortened: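 Binding profiling was done by the NIMH PDSP. Targets were first tested at 10 μM in quadruplicate. pKi values were determined for targets with ≥50% inhibition, from at least three independent assays, each in triplicate.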

[5] = Mouse pharmacokinetic study; assay type: in vivo; conditions: mice, single 25 mg/kg IP
Procedure, shortened: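 Nine male Swiss Albino mice received one intraperitoneal dose of 25 mg/kg. Vehicle was 5% N-methyl-2-pyrrolidone, 5% Solutol HS-15 and 90% normal saline. Plasma and brain were sampled at 0.5, 1.0 and 2.0 h. Concentrations are averages of three mice per time point ± SEM.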

MT1 receptor = MT1 receptor (Homo sapiens, UniProt P48039); experiment: Tango arrestin recruitment concentration response, MT1; assay type: cell-based
MT1 receptor, sequence (P48039 whole entry): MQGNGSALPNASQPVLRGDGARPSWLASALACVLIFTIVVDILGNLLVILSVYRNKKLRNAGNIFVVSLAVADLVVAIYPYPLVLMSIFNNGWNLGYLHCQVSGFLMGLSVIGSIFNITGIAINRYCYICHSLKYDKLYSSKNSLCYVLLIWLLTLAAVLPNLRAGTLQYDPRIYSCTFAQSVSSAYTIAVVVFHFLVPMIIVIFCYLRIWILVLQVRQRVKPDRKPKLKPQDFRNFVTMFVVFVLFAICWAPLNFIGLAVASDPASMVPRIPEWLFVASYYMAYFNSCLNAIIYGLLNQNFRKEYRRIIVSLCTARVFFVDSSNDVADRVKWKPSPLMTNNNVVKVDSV
Procedure, shortened: (§2)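 HTLA cells were transfected overnight with receptor DNA in DMEM + 10% FBS, then plated on poly-L-Lys in DMEM + 1% dFBS. Test compound was added 6 h later and incubated overnight (16–20 h). After removal of medium, Bright-Glo reagent was added and luminescence counted.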

GPR4 [6] = target: T2, GPR4; experiment: GloSensor cAMP assay at GPR4; assay type: cell-based; conditions: proton concentration-response with increasing modulator
Procedure, shortened: as §1

5-HT2B receptors = 5-HT2B receptors (Homo sapiens, UniProt P41595); experiment: Calcium release functional assay at 5-HT2B receptors; assay type: cell-based
5-HT2B receptors, sequence (P41595 whole entry): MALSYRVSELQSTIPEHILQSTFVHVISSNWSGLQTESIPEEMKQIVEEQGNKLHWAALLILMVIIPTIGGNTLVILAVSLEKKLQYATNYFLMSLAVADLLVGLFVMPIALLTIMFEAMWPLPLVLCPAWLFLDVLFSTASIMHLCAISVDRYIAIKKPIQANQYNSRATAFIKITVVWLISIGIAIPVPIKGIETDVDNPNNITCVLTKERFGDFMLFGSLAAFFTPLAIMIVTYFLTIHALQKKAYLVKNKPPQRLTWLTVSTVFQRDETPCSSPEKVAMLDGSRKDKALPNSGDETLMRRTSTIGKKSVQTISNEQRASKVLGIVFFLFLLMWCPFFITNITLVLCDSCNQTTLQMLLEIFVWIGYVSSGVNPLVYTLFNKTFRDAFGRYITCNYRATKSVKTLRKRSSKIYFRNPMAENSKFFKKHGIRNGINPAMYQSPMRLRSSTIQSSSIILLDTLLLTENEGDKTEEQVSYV
Procedure, shortened: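 HEK293 cells stably expressing 5-HT2B were plated in DMEM with 1% dFBS overnight (16–20 h). They were loaded with Fluo-4 Direct dye for 1 h at 37 °C in HBSS with 20 mM HEPES and 2.5 mM probenecid, pH 7.40. Drug dilutions contained 1 mg/mL BSA and 0.1 mg/mL ascorbic acid. Fluorescence was read 1/s for 2 min, with 10 s baseline. Read-out was peak fold of basal within the first minute.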

GPR65 [7] = target: T1, GPR65; experiment: GloSensor cAMP assay at GPR65; assay type: cell-based; conditions: proton concentration-response with increasing modulator
Procedure, shortened: as §1

[8] = target: atypical chemokine receptor 3 (ACKR3) (Homo sapiens, UniProt P25106); experiment: Tango arrestin recruitment concentration response, ACKR3; assay type: cell-based
atypical chemokine receptor 3 (ACKR3), sequence (P25106 whole entry): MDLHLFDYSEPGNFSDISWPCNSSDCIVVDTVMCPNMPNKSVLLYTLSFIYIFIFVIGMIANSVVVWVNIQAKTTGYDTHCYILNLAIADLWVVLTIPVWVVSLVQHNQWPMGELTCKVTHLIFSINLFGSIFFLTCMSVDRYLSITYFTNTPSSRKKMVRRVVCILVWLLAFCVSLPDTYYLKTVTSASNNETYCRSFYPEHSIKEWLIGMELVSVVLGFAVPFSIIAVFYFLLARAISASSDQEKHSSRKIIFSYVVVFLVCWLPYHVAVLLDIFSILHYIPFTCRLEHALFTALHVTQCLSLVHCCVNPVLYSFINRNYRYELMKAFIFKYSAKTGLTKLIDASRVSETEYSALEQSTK
Procedure, shortened: as §2

T1 sequence (Q8IYL9 whole entry): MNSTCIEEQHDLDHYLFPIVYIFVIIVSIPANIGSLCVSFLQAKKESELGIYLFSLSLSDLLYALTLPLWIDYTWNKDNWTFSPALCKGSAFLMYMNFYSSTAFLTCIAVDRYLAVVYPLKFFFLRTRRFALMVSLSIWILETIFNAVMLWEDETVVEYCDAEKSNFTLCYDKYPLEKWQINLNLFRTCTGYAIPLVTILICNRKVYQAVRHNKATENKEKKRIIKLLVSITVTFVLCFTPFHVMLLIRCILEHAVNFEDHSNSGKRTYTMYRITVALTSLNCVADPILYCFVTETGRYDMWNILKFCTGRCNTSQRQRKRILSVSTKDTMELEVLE

Row | Structure (SMILES) | Kb (human GPR68) | Δ (human GPR68) | Kb (mouse GPR68) | Δ (mouse GPR68) | off-target agonist activity at human GPCRome [3] | binding affinity to common drug targets [4] | Log (α) (human GPR68) | −Log (KB) (human GPR68) | Log (αβ/KB) (human GPR68) | Log (β) (human GPR68) | PAM activity at GPR68 (human GPR68) | PAM activity at GPR4 (GPR4 [6]) | agonist activity at 5-HT2B receptors (5-HT2B receptors) | fold increased allosteric activity (log(αβ/KB)) compared to 1 (human GPR68) | PAM activity at GPR65 (GPR65 [7]) | agonist type at ACKR3 [8] | other results
1 | Nc1nc(NCc2ccccc2)nc(-c2ccccc2CO)n1 [Compound 1] | 44.7 µM | 0.00 | 74.1 µM | −0.34 | – | – | – | – | – | – | – | – | – | – | – | – | activity at GPR65 (GPR65 [1]): no activity; activity at GPR4 (GPR4 [2]): no activity
2 | CN(C)c1nc(NCc2ccccc2)nc(-c2ccccc2CO)n1 [Compound 7, (2-(4-(Benzylamino)-6-(dimethylamino)-1,3,5-triazin-2-yl)-phenyl)methanol] | – | Inactive | – | – | no off-target agonist activity | minimal binding affinities | Inactive | Inactive | Inactive | Inactive | do not show PAM activity | – | – | – | – | – | –
3 | CC(=O)c1cccc(-c2nc(N)nc(NCc3ccccc3)n2)c1 [Compound 21, 1-(3-(4-Amino-6-(benzylamino)-1,3,5-triazin-2-yl)phenyl)ethan-1-one] | – | Inactive | – | – | no off-target agonist activity | minimal binding affinities | Inactive | Inactive | Inactive | Inactive | do not show PAM activity | – | – | – | – | – | –
4 | Nc1nc(NCc2ccc(Oc3ccccc3)cc2)nc(-c2c(F)cccc2CO)n1 [Compound 71, (2-(4-Amino-6-((4-phenoxybenzyl)amino)-1,3,5-triazin-2-yl)-3-fluorophenyl)methanol] | 1.41 µM | 1.52 | 7.59 µM | – | agonist activity only at the MT1 and MT2 receptors | – | – | – | – | – | – | no PAM activity | no agonist activity | 33 fold | weak potentiation of proton activity at GPR65 only at high concentrations | – | bioavailability [5]: bioavailable; blood-brain barrier penetration [5]: can readily cross the BBB; clinical signs [5]: no clinical signs observed; time high exposure levels in plasma and brain were maintained [5]: 2 h; agonist type at MT1 (MT1 receptor): weak full agonist
5 | Nc1nc(NCCc2ccccc2)nc(-c2cc(Cl)ccc2CO)n1 [Compound 77, (2-(4-Amino-6-(phenethylamino)-1,3,5-triazin-2-yl)-4-chlorophenyl)methanol] | 7.24 µM | 0.95 | 19.1 µM | −0.34 | agonist activity at an atypical chemokine receptor 3 (ACKR3) | – | – | – | – | – | – | no effect or weak activity only at high concentrations | no agonist activity | approximately 10 fold | no effect or weak activity only at high concentrations | full agonist activities | –
6 | Nc1nc(NCCCc2ccccc2)nc(-c2cc(Cl)ccc2CO)n1 [Compound 78, (2-(4-Amino-6-((3-phenylpropyl)amino)-1,3,5-triazin-2-yl)-4-chlorophenyl)methanol] | 4.47 µM | 1.07 | 13.8 µM | −0.40 | agonist activity at an atypical chemokine receptor 3 (ACKR3) | – | – | – | – | – | – | no effect or weak activity only at high concentrations | no agonist activity | approximately 10 fold | no effect or weak activity only at high concentrations | full agonist activities | –
